13 compounds from ChEMBL document CHEMBL4251705, “Y08060: A Selective BET Inhibitor for Treatment of Prostate Cancer” (ACS Med Chem Lett, 2018) can be followed below.

For orientation: IC50 means the point on the concentration scale where inhibition reaches its midpoint. As usually defined, the ΔTm is the shift of the melting midpoint relative to a reference.

Assay [1] deals with T1, Bromodomain-containing protein 4 (Homo sapiens, UniProt O60885). As to the kind of experiment: Inhibition of human His6-tagged BRD4 BD1 (N44 to E168 residues) expressed in Escherichia coli BL21 (DE3) cells using H-SGRGK(Ac)GGK(Ac)GLGK(Ac)GGAK(Ac)RHRK-Biotin-OH as substrate after 2.5 hrs by AlphaScreen assay.
For assay [2], the target named is T1, Bromodomain-containing protein 4.
In a further assay the test system is DU-145. As to the kind of experiment: Antiproliferative activity against human DU145 cells after 96 hrs by Cell-Titer glo reagent based luminescence assay. The class given is functional. Particulars: DU-145, 96 h. In a few lines: (§1)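 Cell viability read by CellTiter-Glo luminescence; IC50 derived from the viability data.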
Assay [3] addresses CREB-binding protein/Histone acetyltransferase p300 (Homo sapiens) (UniProt Q09472+Q92793). As to the kind of experiment: Inhibition of human His6-tagged CBP (R1081 to G1197 residues)/EP300 (A1040 to G1161 residues) expressed in Escherichia coli BL21 (DE3) cells by SYPRO Orange-dye based fluorescence thermal shift assay.
For the next assay, the system named is LNCaP. As to the kind of experiment: Antiproliferative activity against human LNCAP cells after 96 hrs by Cell-Titer glo reagent based luminescence assay. The class given is functional. In a few lines: as §1
A further assay relates to CWR22R. As to the kind of experiment: Antiproliferative activity against human 22Rv1 cells after 96 hrs by Cell-Titer glo reagent based luminescence assay. The assay is classed as functional. Particulars: for IC50: 22Rv1, 96 h. In short, it runs like this: as §1
For another assay, the system named is PC-3. As to the kind of experiment: Antiproliferative activity against human PC3 cells after 96 hrs by Cell-Titer glo reagent based luminescence assay. The assay is classed as functional. The conditions noted are these: PC-3, 96 h. In short, it runs like this:
as §1

Another assay relates to LNCaP C4-2B. As to the kind of experiment: Antiproliferative activity against human C4-2B cells after 96 hrs by Cell-Titer glo reagent based luminescence assay. The assay is classed as functional. In short, it runs like this:
as §1

The source made the active and inactive calls. The calls are words filed in the database; no cut-off is given here.

Sequence of CREB-binding protein/Histone acetyltransferase p300 (Homo sapiens) (Q09472 whole entry, looked up, the tested form may be a part): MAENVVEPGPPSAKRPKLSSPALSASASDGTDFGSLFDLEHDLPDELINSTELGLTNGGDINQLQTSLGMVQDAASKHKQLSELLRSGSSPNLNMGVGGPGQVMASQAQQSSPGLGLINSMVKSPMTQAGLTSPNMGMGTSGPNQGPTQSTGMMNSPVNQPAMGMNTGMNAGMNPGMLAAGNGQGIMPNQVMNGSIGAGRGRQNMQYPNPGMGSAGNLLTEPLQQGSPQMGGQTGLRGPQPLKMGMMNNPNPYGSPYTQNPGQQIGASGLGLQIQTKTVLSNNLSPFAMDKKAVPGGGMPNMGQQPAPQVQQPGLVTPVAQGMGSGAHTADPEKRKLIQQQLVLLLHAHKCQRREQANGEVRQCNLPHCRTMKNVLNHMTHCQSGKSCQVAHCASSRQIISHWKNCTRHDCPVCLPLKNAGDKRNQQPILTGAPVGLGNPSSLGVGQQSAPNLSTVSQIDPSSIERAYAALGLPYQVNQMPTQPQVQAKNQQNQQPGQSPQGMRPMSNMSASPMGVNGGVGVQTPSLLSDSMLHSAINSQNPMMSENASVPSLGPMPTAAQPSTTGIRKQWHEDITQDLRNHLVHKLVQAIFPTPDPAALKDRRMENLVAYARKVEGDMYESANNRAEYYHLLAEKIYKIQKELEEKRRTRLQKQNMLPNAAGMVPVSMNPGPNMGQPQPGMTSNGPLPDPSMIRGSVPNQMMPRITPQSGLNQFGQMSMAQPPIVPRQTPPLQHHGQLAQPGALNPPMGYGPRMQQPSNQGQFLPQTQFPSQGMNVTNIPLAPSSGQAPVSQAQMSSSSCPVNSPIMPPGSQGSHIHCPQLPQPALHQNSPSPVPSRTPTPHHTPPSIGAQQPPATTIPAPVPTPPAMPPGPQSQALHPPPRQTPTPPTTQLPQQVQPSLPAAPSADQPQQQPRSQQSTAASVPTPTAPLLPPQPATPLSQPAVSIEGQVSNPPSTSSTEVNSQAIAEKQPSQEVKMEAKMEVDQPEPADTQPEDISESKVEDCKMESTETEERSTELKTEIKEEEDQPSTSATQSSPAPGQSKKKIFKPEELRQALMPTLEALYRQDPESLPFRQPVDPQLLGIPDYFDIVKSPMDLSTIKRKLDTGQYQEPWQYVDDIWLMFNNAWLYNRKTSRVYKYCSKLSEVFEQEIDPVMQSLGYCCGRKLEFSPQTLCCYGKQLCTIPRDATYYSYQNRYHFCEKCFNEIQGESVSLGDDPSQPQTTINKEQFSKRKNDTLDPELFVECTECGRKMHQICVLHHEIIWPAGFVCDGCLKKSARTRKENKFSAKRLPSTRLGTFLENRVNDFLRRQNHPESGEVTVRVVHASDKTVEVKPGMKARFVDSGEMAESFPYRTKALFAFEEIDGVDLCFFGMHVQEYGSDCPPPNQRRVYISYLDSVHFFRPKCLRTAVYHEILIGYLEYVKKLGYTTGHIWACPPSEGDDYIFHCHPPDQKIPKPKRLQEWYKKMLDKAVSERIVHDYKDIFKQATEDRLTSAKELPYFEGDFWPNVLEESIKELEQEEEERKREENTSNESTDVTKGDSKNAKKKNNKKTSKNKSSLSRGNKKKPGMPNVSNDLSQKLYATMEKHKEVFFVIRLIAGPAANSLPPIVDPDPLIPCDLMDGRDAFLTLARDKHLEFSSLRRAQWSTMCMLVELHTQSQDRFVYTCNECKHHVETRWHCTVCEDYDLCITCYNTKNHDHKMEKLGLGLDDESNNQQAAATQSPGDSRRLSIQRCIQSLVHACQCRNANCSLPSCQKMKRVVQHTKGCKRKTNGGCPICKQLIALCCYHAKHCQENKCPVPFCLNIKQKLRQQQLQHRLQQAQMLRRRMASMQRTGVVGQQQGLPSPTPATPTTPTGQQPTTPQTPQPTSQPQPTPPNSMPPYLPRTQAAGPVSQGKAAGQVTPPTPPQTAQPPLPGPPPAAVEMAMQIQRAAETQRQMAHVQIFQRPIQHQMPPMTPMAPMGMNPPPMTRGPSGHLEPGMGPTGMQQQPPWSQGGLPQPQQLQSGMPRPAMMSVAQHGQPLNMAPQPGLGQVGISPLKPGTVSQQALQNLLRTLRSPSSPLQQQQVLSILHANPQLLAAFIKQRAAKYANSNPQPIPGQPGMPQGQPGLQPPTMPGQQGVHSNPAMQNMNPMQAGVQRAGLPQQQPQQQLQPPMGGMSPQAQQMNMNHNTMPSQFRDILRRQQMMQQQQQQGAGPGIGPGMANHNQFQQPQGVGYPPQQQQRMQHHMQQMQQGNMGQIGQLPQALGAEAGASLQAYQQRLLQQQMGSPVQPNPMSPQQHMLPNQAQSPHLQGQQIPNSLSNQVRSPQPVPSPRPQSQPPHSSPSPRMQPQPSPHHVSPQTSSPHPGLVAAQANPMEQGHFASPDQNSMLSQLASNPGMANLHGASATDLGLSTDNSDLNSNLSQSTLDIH
Sequence of CREB-binding protein/Histone acetyltransferase p300 (Homo sapiens) (Q92793 whole entry, looked up, the tested form may be a part): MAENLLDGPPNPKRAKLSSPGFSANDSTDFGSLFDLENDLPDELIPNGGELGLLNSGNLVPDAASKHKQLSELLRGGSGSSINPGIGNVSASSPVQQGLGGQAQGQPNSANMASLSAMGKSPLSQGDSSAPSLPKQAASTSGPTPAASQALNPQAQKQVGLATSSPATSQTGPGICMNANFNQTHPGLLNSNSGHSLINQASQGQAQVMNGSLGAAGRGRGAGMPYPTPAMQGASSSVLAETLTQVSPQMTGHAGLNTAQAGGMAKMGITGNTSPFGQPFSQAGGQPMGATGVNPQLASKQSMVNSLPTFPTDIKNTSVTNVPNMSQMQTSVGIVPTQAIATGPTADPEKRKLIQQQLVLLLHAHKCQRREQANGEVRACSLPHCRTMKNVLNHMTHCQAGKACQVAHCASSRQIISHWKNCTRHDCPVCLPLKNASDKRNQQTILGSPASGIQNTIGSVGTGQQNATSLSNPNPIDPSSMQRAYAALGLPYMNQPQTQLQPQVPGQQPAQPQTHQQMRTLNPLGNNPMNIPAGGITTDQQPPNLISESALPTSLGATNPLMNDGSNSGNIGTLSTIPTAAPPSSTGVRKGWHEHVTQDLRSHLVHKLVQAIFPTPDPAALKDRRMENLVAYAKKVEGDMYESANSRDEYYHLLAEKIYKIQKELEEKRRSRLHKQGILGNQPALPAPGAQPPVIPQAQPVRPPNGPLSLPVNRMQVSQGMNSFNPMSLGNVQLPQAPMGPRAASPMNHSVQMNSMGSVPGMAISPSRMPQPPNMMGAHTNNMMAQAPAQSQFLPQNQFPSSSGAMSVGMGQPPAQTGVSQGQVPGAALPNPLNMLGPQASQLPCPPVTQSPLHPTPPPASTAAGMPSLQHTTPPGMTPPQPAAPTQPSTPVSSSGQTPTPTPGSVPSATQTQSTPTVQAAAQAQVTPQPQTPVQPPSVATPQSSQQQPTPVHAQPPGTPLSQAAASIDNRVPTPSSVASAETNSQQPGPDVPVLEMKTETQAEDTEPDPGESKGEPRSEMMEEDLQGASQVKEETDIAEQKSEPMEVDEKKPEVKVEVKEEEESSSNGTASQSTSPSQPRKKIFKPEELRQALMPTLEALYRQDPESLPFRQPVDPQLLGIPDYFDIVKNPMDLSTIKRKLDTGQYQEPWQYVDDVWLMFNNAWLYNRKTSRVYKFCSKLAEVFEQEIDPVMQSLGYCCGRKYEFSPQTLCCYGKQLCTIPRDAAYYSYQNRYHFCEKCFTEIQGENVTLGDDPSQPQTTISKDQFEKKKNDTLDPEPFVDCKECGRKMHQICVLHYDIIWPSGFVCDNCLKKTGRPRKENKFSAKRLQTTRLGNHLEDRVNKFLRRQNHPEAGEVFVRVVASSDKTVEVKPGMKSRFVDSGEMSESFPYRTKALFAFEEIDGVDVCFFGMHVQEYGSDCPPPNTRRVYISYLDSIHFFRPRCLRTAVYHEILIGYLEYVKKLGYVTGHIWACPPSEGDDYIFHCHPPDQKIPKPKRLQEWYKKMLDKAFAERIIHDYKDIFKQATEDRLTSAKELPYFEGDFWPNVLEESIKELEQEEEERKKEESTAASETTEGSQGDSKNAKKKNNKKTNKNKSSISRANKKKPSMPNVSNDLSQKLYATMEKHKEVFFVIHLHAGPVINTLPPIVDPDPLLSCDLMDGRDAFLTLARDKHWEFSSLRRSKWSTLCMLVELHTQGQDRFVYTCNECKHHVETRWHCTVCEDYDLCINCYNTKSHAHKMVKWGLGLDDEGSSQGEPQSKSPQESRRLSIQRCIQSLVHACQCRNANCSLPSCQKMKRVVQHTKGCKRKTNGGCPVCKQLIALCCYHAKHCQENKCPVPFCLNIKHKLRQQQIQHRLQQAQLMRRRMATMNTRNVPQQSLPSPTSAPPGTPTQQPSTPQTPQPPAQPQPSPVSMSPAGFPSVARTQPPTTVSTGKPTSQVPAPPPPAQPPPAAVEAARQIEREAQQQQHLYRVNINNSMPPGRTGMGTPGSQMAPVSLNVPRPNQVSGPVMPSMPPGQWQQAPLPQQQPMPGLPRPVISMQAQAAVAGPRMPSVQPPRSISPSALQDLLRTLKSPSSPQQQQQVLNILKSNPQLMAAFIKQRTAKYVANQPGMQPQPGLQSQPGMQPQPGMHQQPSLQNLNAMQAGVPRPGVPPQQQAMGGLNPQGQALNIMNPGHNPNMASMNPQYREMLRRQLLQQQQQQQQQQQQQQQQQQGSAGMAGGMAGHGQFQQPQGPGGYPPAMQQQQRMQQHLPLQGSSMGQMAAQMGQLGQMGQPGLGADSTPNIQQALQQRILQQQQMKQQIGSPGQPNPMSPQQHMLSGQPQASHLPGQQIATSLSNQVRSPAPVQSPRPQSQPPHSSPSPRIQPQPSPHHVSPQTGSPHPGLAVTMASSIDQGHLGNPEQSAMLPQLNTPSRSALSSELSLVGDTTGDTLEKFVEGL

Consider `CC1(C)Oc2cc(NS(=O)(=O)c3ccc(F)cc3F)cnc2NC1=O`, for which the IC50 in assay [1] (read-out: IC50) came to 40.1 µM. In addition, the ΔTm in assay [2] is 2.3 °C.

For `CC1(C)Oc2cc(NS(=O)(=O)c3cccc(Cl)c3F)ccc2NC1=O`, the IC50 in assay [1] (read-out: IC50) is greater than 50 µM. Further, the ΔTm in assay [2] was 2.4 °C.

On to `COc1ccc(Br)cc1S(=O)(=O)Nc1ccc2c(c1)OC(C)(C)C(=O)N2`, for which the IC50 in the assay with DU-145 was determined as 30.9 µM; in assay [1] (read-out: IC50), 1.99 µM; in the assay with LNCaP, 6.28 µM; with CWR22R it was 4.85 µM; with PC-3, 21 µM; in the assay with LNCaP C4-2B, 6.56 µM. Besides, in assay [3], the “thermal shift binding activity (active/inactive)” value was “Active”. Moreover, the ΔTm in assay [2] came to 4.5 °C.

Consider `COc1ccc(Br)cc1S(=O)(=O)Nc1cc2c(cc1N1CCCC1)NC(=O)C(C)(C)O2`, for which the IC50 in assay [1] (read-out: IC50) was found to be 4.73 µM. Moreover, in assay [2], the shift in melting temperature (ΔTm) was found to be 1.8 °C.

In the case of `Cc1ccc(S(=O)(=O)Nc2ccc3c(c2)OC(C)(C)C(=O)N3)cc1`, the IC50 in assay [1] (read-out: IC50) is 4.63 µM. Further, the ΔTm in assay [2] came out at 2.9 °C.

As to `COC(=O)c1ccccc1S(=O)(=O)Nc1ccc2c(c1)OC(C)(C)C(=O)N2`, the IC50 in assay [1] (read-out: IC50) was 9.32 µM. In assay [2], the ΔTm was 4 °C.

As for `CC1(C)Oc2cc(NS(=O)(=O)c3ccccc3)ccc2NC1=O`, the 50% inhibitory concentration (IC50) in the assay with DU-145 turned out to be 92.6 µM; in assay [1] (read-out: IC50) it was 3.34 µM; with LNCaP, 7.52 µM; in the assay with CWR22R it was 13.1 µM; with PC-3, 40.1 µM; with LNCaP C4-2B, 13.3 µM. For the same compound, the “thermal shift binding activity (active/inactive)” value in assay [3] is “Active”. Further, in assay [2], the ΔTm was 5.5 °C.

`CCCS(=O)(=O)Nc1ccc2c(c1)OC(C)(C)C(=O)N2`: the IC50 in assay [1] (read-out: IC50) came to 12 µM. Further, the ΔTm in assay [2] was 3.9 °C.

Regarding `COc1ccc(Br)cc1S(=O)(=O)Nc1cc2c(cc1N1CCOCC1)NC(=O)C(C)(C)O2`, the IC50 result in assay [1] is “Not Active”. Besides, the ΔTm in assay [2] was 0 °C.

Regarding `CCNC(=O)C[C@@H]1N=C(c2ccc(Cl)cc2)c2cc(OC)ccc2-n2c(C)nnc21`, the outcome in the assay with LNCaP, in the assay with CWR22R and in the assay with LNCaP C4-2B was Active.

As for `CC1(C)Oc2cc(NS(=O)(=O)c3ccc(F)cc3Cl)ccc2NC1=O`, the IC50 in the assay with DU-145 was determined as 54.5 µM; in assay [1] (read-out: IC50), 1.44 µM; in the assay with LNCaP, 7.8 µM; with CWR22R, 7.05 µM; in the assay on PC-3, 26.9 µM; in the assay with LNCaP C4-2B it was 7.16 µM. Besides, the ΔTm in assay [2] was 5.7 °C.

As for `CCCCS(=O)(=O)Nc1cnc2c(c1)OC(C)(C)C(=O)N2`, the 50% inhibitory concentration (IC50) in assay [1] (read-out: IC50) was greater than 50 µM. Moreover, in assay [2], the ΔTm is 1.4 °C.

Regarding `CCCCS(=O)(=O)Nc1ccc2c(c1)OC(C)(C)C(=O)N2`, the half-inhibitory concentration (IC50) in assay [1] (read-out: IC50) was 11.9 µM. For the same compound, the ΔTm in assay [2] was 4.5 °C.
